Assay type in all cases: functional
Assay [1] has as its system Human alphaherpesvirus 1. Kind of assay: Evaluated for the minimum inhibitory concentration (MIC) in primary rabbit kidney (PRK) by 50% against TK- herpes simplex virus type 1 (TK- HSV-1) with strain B2006. An outline of the steps:
(§1)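 Confluent primary rabbit kidney cell monolayers were infected with 100 CCID50 of virus. After 1 h adsorption, residual virus was removed and cells were incubated with serial compound concentrations. Cytopathogenicity was scored once it reached completion in untreated infected controls. The endpoint was the concentration reducing virus-induced cytopathogenicity by 50%.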

The test system of assay [2] is Vesicular stomatitis virus. Put plainly: Evaluated for the minimum inhibitory concentration (MIC) in primary rabbit kidney (PRK) by 50% against vesicular stomatitis virus. Put shortly:
as §1

The subject of assay [3] is Human alphaherpesvirus 1. Put plainly: Evaluated for the minimum inhibitory concentration (MIC) in primary rabbit kidney (PRK) by 50% against herpes simplex virus type-1 (HSV-1) with strains McIntyre. Put shortly:
(§2)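 Confluent primary rabbit kidney cell cultures infected with 100 CCID50 virus; after 1 h adsorption residual virus removed and cells incubated with varying compound concentrations. Cytopathogenicity scored when complete in infected untreated controls; MIC = concentration reducing virus-induced cytopathogenicity by 50%. Compounds tested as such or after preincubation in medium with 10% fetal calf serum, 24 h, 37 °C.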

The test system of assay [4] is Human alphaherpesvirus 2. Put plainly: Evaluated for the minimum inhibitory concentration (MIC) in primary rabbit kidney (PRK) by 50% against herpes simplex virus type-2 (HSV-2) with strains Lyons. Put shortly:
as §2

Assay [5] deals with Mus musculus. Kind of assay: Topical treatment of intracutaneous TK- herpes simplex virus type 1 of strain VMW 1837 infection of Nu/nu mice for mean day of appearance of skin lesions and/or paralysis of the hind legs at 3% concentration (v/v in DMSO). Put shortly: (§3)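 Inocula were TK⁻ HSV-1 at 10⁶ CCID50/0.05 mL or HSV-1 KOS at 10^4.7 PFU/0.05 mL. Test formulations in DMSO were applied topically four times daily for 5 days, starting at infection. Skin lesions, hind-leg paralysis and death were recorded daily for 28 (KOS) or 49 (TK⁻) days, with five mice per group.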

In assay [6] the test system is Human alphaherpesvirus 1. Kind of assay: Evaluated for the minimum inhibitory concentration (MIC) in primary rabbit kidney (PRK) by 50% against herpes simplex virus type-1 (HSV-1) with strains KOS. Put shortly:
as §2

In assay [7] the test system is Mus musculus. Put plainly: Topical treatment of intracutaneous HSV-1(KOS) herpes simplex virus type 1 infection of Nu/nu mice for mean day of appearance of skin lesions and/or paralysis of the hind legs at 1% concentration (v/v in DMSO). Put shortly: as §3
Assay [8] has as its system Vaccinia virus. Kind of assay: Evaluated for the minimum inhibitory concentration (MIC) in primary rabbit kidney (PRK) by 50% against vaccinia virus. The settings on record: Orthopoxvirus vaccinia. Put shortly:
as §1

Assay [9] deals with Mus musculus. Kind of assay: Topical treatment of intracutaneous HSV-1(KOS) herpes simplex virus type 1 infection of Nu/nu mice for mean day of appearance of skin lesions and/or paralysis of the hind legs at 3% concentration (v/v in DMSO). Put shortly:
as §3

Assay [10] relates to Human alphaherpesvirus 1. Kind of assay: Evaluated for the minimum inhibitory concentration (MIC) in primary rabbit kidney (PRK) by 50% against herpes simplex virus type-1 (HSV-1) with strains F. Put shortly:
as §2

Assay [11] is filed under the species Oryctolagus cuniculus. Kind of assay: Evaluated for the minimum cytotoxic concentration (MCC) upon preincubation of rabbit kidney cells in medium containing 10% fetal calf serum at 37 degree Celsius for 24 hr. The settings on record: Oryctolagus cuniculus, kidney; read-out: MCC. An outline of the steps: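 Primary rabbit kidney cell cultures were exposed to compounds, some preincubated 24 h at 37 °C in medium with 10% fetal calf serum. The minimum cytotoxic concentration was the level causing a microscopically detectable change in normal cell morphology.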

Assay [12] relates to Mus musculus. Kind of assay: Topical treatment of intracutaneous TK- herpes simplex virus type 1 of strain VMW 1837 infection of Nu/nu mice for mean day of appearance of skin lesions and/or paralysis of the hind legs at 1% concentration (v/v in DMSO). An outline of the steps:
as §3

The subject of assay [13] is Mus musculus. Kind of assay: Topical treatment of intracutaneous HSV-1(KOS) herpes simplex virus type 1 infection of Nu/nu mice for mean day of appearance of skin lesions and/or paralysis of the hind legs at 0.3% concentration (v/v in DMSO). An outline of the steps: as §3
In assay [14] the test system is Human alphaherpesvirus 2. Put plainly: Evaluated for the minimum inhibitory concentration (MIC) in primary rabbit kidney (PRK) by 50% against herpes simplex virus type-2 (HSV-2) with strains 196. Put shortly:
as §2

Assay [15] has as its system Human alphaherpesvirus 1. Kind of assay: Evaluated for the minimum inhibitory concentration (MIC) in primary rabbit kidney (PRK) by 50% against TK- herpes simplex virus type 1 (TK- HSV-1) with strain VMW 1837. An outline of the steps:
as §1

Assay [16] concerns Mus musculus. Kind of assay: Topical treatment of intracutaneous TK- herpes simplex virus type 1 of strain VMW 1837 infection of Nu/nu mice for mean day of appearance of skin lesions and/or paralysis of the hind legs at 0.3% concentration (v/v in DMSO). An outline of the steps:
as §3

For assay [17], the system named is Human alphaherpesvirus 2. Kind of assay: Evaluated for the minimum inhibitory concentration (MIC) in primary rabbit kidney (PRK) by 50% against herpes simplex virus type-2 (HSV-2) with strains G. Put shortly:
as §1

≈ marks a conversion by molar mass, not a printed value.

With `O=c1[nH]c(=O)n([C@H]2C[C@H](O)[C@@H](CO)O2)cc1/C=C/Br` [BRIVUDINE], the MIC in assay [1] was 200 µg/mL (≈ 600 µM); in assay [2], greater than 400 µg/mL; in assay [3], 0.02 µg/mL (≈ 0.06 µM); in assay [4] it was 40 µg/mL (≈ 120 µM); in assay [6] it was 0.02 µg/mL (≈ 0.06 µM); in assay [8], 7 µg/mL (≈ 21 µM). In addition, the MIC in assay [10] was found to be 0.02 µg/mL (≈ 0.06 µM); in assay [14], 150 µg/mL (≈ 450 µM); in [15] it was 300 µg/mL (≈ 901 µM); in assay [17] it was 4 µg/mL (≈ 12 µM). Also, the “Mean day appearance of lesions” value in assay [5] is 10.8; in assay [7], 9.4; in assay [9], 9.4; in assay [12], 9.7; in assay [13], 6.2; in [16], 8.8. Also, the MCC in assay [11] was greater than 400 µg/mL.

These data come from ChEMBL document CHEMBL1124765, “Synthesis and biological properties of novel phosphotriesters: a new approach to the introduction of biologically active nucleotides into cells” (J Med Chem, 1990).
